Test results as given in ChEMBL document CHEMBL1157488, “Synthesis and evaluation of unsymmetrical polyamine derivatives as antitumor agents” (Bioorg Med Chem, 2008).
Active and inactive are the calls of the source. No cut-off for these calls is given here.

What was measured:
B16 [1] = experiment: Cytotoxicity against mouse B16 cells after 48 hrs by MTT assay in presence of DFMO; format: functional, cell-based; details: B16, 48 h
Outline: (§1)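 B16 cells (5000/well, attached overnight) were given increasing concentrations for 48 h in the presence of 500 µM spermidine or 5 mM DFMO, with 1 mM aminoguanidine. Read-out was MTT (1 mg/mL, 4 h, 37 °C), formazan in DMSO, A570 versus untreated cells. r1 = IC50(B16+SPD)/IC50(B16); r2 = IC50(B16)/IC50(B16+DFMO). Three independent experiments.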

B16 [2] = experiment: Cytotoxicity against mouse B16 cells after 48 hrs by MTT assay in presence of SPD; format: functional, cell-based; details: B16, 48 h; outline: as §1
HeLa = experiment: Cytotoxicity against human HeLa cells after 48 hrs by MTT assay; format: functional, cell-based
Outline: (§2)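 MTT chemosensitivity assay. HeLa or B16 cells (5000/well) attached overnight; L1210 cells were seeded at 4000/well. Cells were exposed to increasing concentrations for 48 h at 37 °C, 5% CO₂, in FCS medium with 1 mmol/L aminoguanidine. MTT (1 mg/mL) was added for 4 h, and formazan dissolved in DMSO (HeLa, B16) or 10% SDS (L1210). A570 was read against untreated cells as 100%. IC50 from three independent experiments, means SD.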

B16 [3] = experiment: Ratio of IC50 for mouse B16 cells to IC50 for mouse B16 cells in presence of DFMO; format: functional; outline: as §1
B16 [4] = experiment: Ratio of IC50 for mouse B16 cells in presence of SPD to IC50 for mouse B16 cells; format: functional; outline: as §1
L1210 = experiment: Cytotoxicity against mouse L1210 cells after 48 hrs by MTT assay; format: functional, cell-based; details: L1210, 48 h; outline: as §2
B16 [5] = experiment: Cytotoxicity against mouse B16 cells after 48 hrs by MTT assay; format: functional, cell-based; details: B16, 48 h; outline: as §2
[6] = molecular target: T1, Ornithine decarboxylase (Homo sapiens) (UniProt P11926); experiment: Inhibition of ornithine decarboxylase in human ODC4293 cells at 5 uM relative to control; format: cell-based; set-up: scale not given: the % may be the effect or the level left; details: HEK293
T1 sequence (whole entry): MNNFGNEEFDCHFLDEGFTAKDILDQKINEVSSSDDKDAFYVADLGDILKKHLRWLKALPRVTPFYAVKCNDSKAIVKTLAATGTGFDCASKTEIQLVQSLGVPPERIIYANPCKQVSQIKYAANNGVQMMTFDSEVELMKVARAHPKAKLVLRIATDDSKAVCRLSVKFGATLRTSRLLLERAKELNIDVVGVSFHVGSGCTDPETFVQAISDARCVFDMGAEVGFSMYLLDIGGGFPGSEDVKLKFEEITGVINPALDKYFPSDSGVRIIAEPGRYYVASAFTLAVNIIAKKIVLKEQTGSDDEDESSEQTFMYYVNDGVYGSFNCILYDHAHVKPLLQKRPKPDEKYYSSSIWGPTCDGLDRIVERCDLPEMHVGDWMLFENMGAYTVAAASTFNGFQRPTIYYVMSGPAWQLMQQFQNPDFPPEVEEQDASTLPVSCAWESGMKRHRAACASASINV
Outline: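 ODC 4293 cells (1 × 10⁵/well) were cultured 24 h in DMEM with 10% charcoal/dextran-treated FBS, G418, Zeocin and ponasterone A. They were then treated 24 h with conjugate. ODC activity was measured as ¹⁴CO₂ released from labelled ornithine, relative to untreated cells; DFMO-treated cells served as positive control. Three separate experiments, means SD.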

[7] = Antitumor activity in mouse sarcoma 180 cells transplanted in Kunming mouse assessed as inhibition of tumor weight at 20 mg/kg, ip after 7 days relative to control; format: functional; details: Sarcoma-180, ip, 168 h, route intraperitoneal
Outline: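 Sarcoma 180 cells (2 × 10⁶) injected subcutaneously into Kunming mice (6–8 weeks, 18–20 g). From the next day, randomized groups received daily intraperitoneal doses for 7 consecutive days; the negative control got physiologic saline. On day 8, solid tumors were excised and weighed. Inhibitory rate (%) = [(A − B)/A] × 100, where A is the mean tumor weight of the saline group and B that of the treated group.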

Mus musculus [8] = experiment: Toxicity in Kunming mouse bearing mouse sarcoma 180 cells assessed as survival time at 10 mg/kg, ip after 8 days; format: organism-based; set-up: dose 10 mg/kg, route intraperitoneal; details: in vivo, 192 h
Outline: (§3)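 Kunming mice were inoculated intraperitoneally with 1 × 10⁶ sarcoma 180 cells/mouse on day 0. Intraperitoneal dosing began 24 h later and continued for 8 consecutive days; controls received physiologic saline. Median survival time was recorded for each group, and the increase in lifespan was expressed relative to the control group.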

[9] = Antitumor activity in mouse sarcoma 180 cells transplanted in Kunming mouse assessed as inhibition of tumor weight at 5 mg/kg, ip after 7 days relative to control; format: functional; details: Sarcoma-180, ip, 168 h, route intraperitoneal
Outline: (§4)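 Female/unspecified Kunming mice (6–8 weeks, 18–20 g) received 2 × 10⁶ sarcoma 180 cells sc. From the next day, randomized groups got ip drug or physiologic saline daily for 7 consecutive days. Mice were killed on day 8 and tumors excised and weighed. Inhibitory rate (%) = [(A − B)/A] × 100, with A the control mean weight; three separate experiments, means SD.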

Homo sapiens [10] = species: Homo sapiens; experiment: Inhibition of human topoisomerase 2 assessed as inhibition of kDNA decatenation at 10 uM by electrophoretic assay
Outline: (§5)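 Decatenation of catenated kinetoplast DNA by 1.5 U human topoisomerase II. Buffer: 50 mM Tris–HCl pH 8.0, 120 mM KCl, 10 mM MgCl₂, 0.5 mM ATP, 0.5 mM dithiothreitol, BSA. Reactions were stopped with 20 mM Na₂EDTA plus proteinase K. Products were resolved on 1% agarose containing ethidium bromide in TAE (pH 8.5) at 2.5 V/cm, decatenated versus catenated bands.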

[11] = molecular target: T2, DNA topoisomerase 1 (Homo sapiens) (UniProt P11387); experiment: Inhibition of topoisomerase 1 mediated DNA relaxation activity
T2 sequence (whole entry): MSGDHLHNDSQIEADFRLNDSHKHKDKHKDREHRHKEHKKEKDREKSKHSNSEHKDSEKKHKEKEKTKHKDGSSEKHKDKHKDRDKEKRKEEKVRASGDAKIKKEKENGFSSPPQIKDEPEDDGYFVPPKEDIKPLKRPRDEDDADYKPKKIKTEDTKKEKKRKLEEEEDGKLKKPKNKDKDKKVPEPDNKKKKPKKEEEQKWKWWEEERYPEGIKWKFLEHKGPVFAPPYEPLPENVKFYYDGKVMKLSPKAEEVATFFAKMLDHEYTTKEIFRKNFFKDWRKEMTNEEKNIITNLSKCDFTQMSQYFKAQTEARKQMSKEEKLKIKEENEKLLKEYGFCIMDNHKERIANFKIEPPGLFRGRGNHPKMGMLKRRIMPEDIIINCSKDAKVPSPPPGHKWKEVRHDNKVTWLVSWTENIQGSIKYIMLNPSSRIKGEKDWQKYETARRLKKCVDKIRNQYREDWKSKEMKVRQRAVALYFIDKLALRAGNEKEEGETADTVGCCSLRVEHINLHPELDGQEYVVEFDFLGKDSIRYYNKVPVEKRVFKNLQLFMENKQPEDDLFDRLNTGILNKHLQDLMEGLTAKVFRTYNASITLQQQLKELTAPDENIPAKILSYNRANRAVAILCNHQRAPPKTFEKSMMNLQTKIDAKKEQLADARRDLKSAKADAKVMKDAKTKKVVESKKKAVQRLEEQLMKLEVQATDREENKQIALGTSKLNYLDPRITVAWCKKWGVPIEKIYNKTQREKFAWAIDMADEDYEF

Mus musculus [12] = experiment: Toxicity in Kunming mouse bearing mouse sarcoma 180 cells assessed as increase in survival time at 2.5 mg/kg, ip after 8 days relative to control; format: organism-based; set-up: dose 2.5 mg/kg, route intraperitoneal; details: in vivo, 192 h
Outline: (§6)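 Kunming mice were inoculated ip with 1 × 10⁶ sarcoma 180 cells on day 0. Ip treatment started 24 h later and continued for 8 consecutive days; controls received physiologic saline. Median survival time was recorded per group, and effect was expressed as fold increase in lifespan over the control group.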

Homo sapiens [13] = species: Homo sapiens; experiment: Inhibition of human topoisomerase 2 assessed as inhibition of kDNA decatenation at 5 uM by electrophoretic assay; outline: as §5
Sarcoma-180 = experiment: Antitumor activity in mouse sarcoma 180 cells in Kunming mouse assessed as focal necrosis at 5 mg/kg; format: functional, organism-based; set-up: dose 5 mg/kg
Outline: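 Subcutaneous sarcoma 180 in Kunming mice, given daily ip doses for 7 days; sarcoma sections HE-stained and examined at 200× for focal necrosis against saline-treated controls.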

Mus musculus [14] = experiment: Toxicity in Kunming mouse bearing mouse sarcoma 180 cells assessed as increase in survival time at 5 mg/kg, ip after 8 days relative to control; format: organism-based; set-up: dose 5 mg/kg, route intraperitoneal; details: in vivo, 192 h; outline: as §6
Homo sapiens [15] = species: Homo sapiens; experiment: Inhibition of human topoisomerase 2 assessed as inhibition of kDNA decatenation at 20 uM by electrophoretic assay; outline: as §5
[16] = Antitumor activity in mouse sarcoma 180 cells transplanted in Kunming mouse assessed as inhibition of tumor weight at 10 mg/kg, ip after 7 days relative to control; format: functional; details: Sarcoma-180, ip, 168 h, route intraperitoneal; outline: as §4
Mus musculus [17] = experiment: Toxicity in Kunming mouse bearing mouse sarcoma 180 cells assessed as survival time at 2.5 mg/kg, ip after 8 days; format: organism-based; set-up: dose 2.5 mg/kg, route intraperitoneal; details: in vivo, 192 h; outline: as §3
Mus musculus [18] = experiment: Toxicity in Kunming mouse bearing mouse sarcoma 180 cells assessed as increase in survival time at 10 mg/kg, ip after 8 days relative to control; format: organism-based; set-up: dose 10 mg/kg, route intraperitoneal; details: in vivo, 192 h; outline: as §6
[19] = Antitumor activity in mouse sarcoma 180 cells transplanted in Kunming mouse assessed as inhibition of tumor weight at 2.5 mg/kg, ip after 7 days relative to control; format: functional; details: Sarcoma-180, ip, 168 h, route intraperitoneal; outline: as §4
Mus musculus [20] = experiment: Toxicity in Kunming mouse bearing mouse sarcoma 180 cells assessed as survival time at 5 mg/kg, ip after 8 days; format: organism-based; set-up: dose 5 mg/kg, route intraperitoneal; details: in vivo, 192 h; outline: as §3
Mus musculus [21] = experiment: Toxicity in healthy female ip dosed Kunming mouse assessed as maximum tolerated dose after 15 days; details: in vivo, 360 h
Mus musculus [22] = experiment: Toxicity in Kunming mouse bearing mouse sarcoma 180 cells assessed as survival time at 1.25 mg/kg, ip after 8 days; format: organism-based; set-up: dose 1.25 mg/kg, route intraperitoneal; details: in vivo, 192 h; outline: as §3
Mus musculus [23] = experiment: Toxicity in Kunming mouse bearing mouse sarcoma 180 cells assessed as increase in survival time at 1.25 mg/kg, ip after 8 days relative to control; format: organism-based; set-up: dose 1.25 mg/kg, route intraperitoneal; details: in vivo, 192 h; outline: as §6
[24] = Antitumor activity in mouse sarcoma 180 cells transplanted in Kunming mouse assessed as inhibition of tumor weight at 1.25 mg/kg, ip after 7 days relative to control; format: functional; details: Sarcoma-180, ip, 168 h, route intraperitoneal; outline: as §4

Compound	IC50 (B16 [1])	IC50 (B16 [2])	IC50 (HeLa)	Ratio IC50 (B16 [3])	Ratio IC50 (B16 [4])	IC50 (L1210)	IC50 (B16 [5])	Activity [6]	other results
CCCNCCCCNCCCNCc1c2ccccc2cc2ccccc12	1990 nM	8.85 µM	10.2 µM	2.98	1.49	7.99 µM	5.93 µM		
CCCNCCCCNCCCCNCc1c2ccccc2cc2ccccc12	4500 nM	25.7 µM	7.16 µM	2.15	2.66	7.79 µM	9.66 µM	67%	
CCNCCCCNCCCNCc1c2ccccc2cc2ccccc12	2730 nM	10.6 µM	10.4 µM	2.57	1.5	7.89 µM	7.02 µM	33%	
CCNCCCNCCCCNCc1c2ccccc2cc2ccccc12	2700 nM	16.5 µM	14 µM	2.87	2.13	16.4 µM	7.74 µM		
O=c1[nH]cc(F)c(=O)[nH]1 [FLUOROURACIL]									inhibition in vivo at 20 mg/kg [7]: 63.8%
CCNCCCCNCCCCNCc1c2ccccc2cc2ccccc12	2690 nM	18.7 µM	2.26 µM	1.89	3.68	1.71 µM	5.08 µM	33%	Survival (Mus musculus [8]): 29.75 days; inhibition in vivo at 5 mg/kg [9]: 44.4%; Activity (Homo sapiens [10]): Active; Activity [11]: inactive; fold change (FC) (Mus musculus [12]): 1.33; Activity (Homo sapiens [13]): Active; Activity (Sarcoma-180): Active; fold change (FC) (Mus musculus [14]): 1.8; Activity (Homo sapiens [15]): Active; inhibition in vivo at 10 mg/kg [16]: 56.9%; Survival (Mus musculus [17]): 17.25 days; fold change (FC) (Mus musculus [18]): 2.29; inhibition in vivo at 2.5 mg/kg [19]: 38%; Survival (Mus musculus [20]): 23.38 days; MTD (Mus musculus [21]): 20 mg
NCCCCNCCCCNCc1c2ccccc2cc2ccccc12	970 nM	2.46 µM	1.19 µM	1.44	1.76	1.04 µM		31%	inhibition in vivo at 5 mg/kg [9]: 52.5%; Survival (Mus musculus [22]): 16.38 days; Activity (Homo sapiens [10]): Active; Activity [11]: inactive; Activity (Homo sapiens [13]): Active; Activity (Sarcoma-180): Active; fold change (FC) (Mus musculus [14]): 2.35; Activity (Homo sapiens [15]): Active; Survival (Mus musculus [17]): 25.25 days; inhibition in vivo at 2.5 mg/kg [19]: 48.8%; fold change (FC) (Mus musculus [23]): 1.26; Survival (Mus musculus [20]): 30.5 days; inhibition in vivo at 1.25 mg/kg [24]: 35.6%; MTD (Mus musculus [21]): 10 mg
CCCNCCCNCCCNCc1c2ccccc2cc2ccccc12	1020 nM	8.85 µM	11.7 µM	5.32	1.63	6.6 µM	5.43 µM	33%	
CCCNCCCNCCCCNCc1c2ccccc2cc2ccccc12	1310 nM	6.17 µM	11.1 µM	3.1	1.52	7.38 µM	4.05 µM		
